Screening data (PubChem)
In the library only some 1.4% were active in any assay of this set; here they are far more common.
FXIa inh 1536: inhibitors of human coagulation factor XIa. P03951. purified FXIa, Boc-Glu-Ala-Arg-AMC fluorogenic substrate. inhibition, % at 5 µM. 220,000 compounds, 0.14% hits. AID 798;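 active means inhibition of at least 40%; inactive means inhibition below 40%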;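 further: fluorescence of freed AMC excited at 355 nm; 0% = enzyme without compound and 100% = no enzyme blank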
KLK5 inh: kallikrein 5 (human) inhibition | Q9Y337 | recombinant hK5, fluorogenic AMC substrate cleavage | inhibition, % at 5 µM | 210,000 compounds, 0.59% hits | AID 873;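 active means inhibition of 40% or more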;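 further: 0% = enzyme controls without compound and 100% = no-enzyme blanks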
Target sequence (Q9Y337 67-293 limits assumed): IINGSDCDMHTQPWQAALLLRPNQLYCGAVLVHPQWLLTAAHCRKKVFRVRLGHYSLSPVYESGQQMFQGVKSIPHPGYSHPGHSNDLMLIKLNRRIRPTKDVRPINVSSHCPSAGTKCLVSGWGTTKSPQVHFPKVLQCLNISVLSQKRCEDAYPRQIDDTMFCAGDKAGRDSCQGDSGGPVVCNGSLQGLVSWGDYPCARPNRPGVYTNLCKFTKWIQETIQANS
Thrombin inh: thrombin (human) inhibition | inhibition, % at 5 µM | 220,000 compounds, 0.26% hits | alpha-thrombin, Boc-VPR-AMC fluorogenic substrate cleavage;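 active means inhibition at or above 40%; inactive means inhibition below 40%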;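 further: 0% = enzyme with no compound and 100% = wells without enzyme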
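Test system: human alpha-thrombin; medium: pH 7.5 Tris-saline with Tween 20; times: reaction at room temperature; signal: AMC fluorescence at 355 nm excitation and 460 nm emission; also added: Boc-VPR-AMC substrate, 15 µM final; dosing: one concentration per compound, 5 µM, with 0.2% DMSO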
Calpain2 inh: inhibitors of pig calpain II; purified calpain II, fluorogenic peptide substrate, 30 min; inhibition, % at 16 µM; 220,000 compounds, 0.37% hits; AID 1236;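 active means inhibition above about 50%, limit read from the data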
FXIIa inh: factor XIIa (human) inhibition | P00748 | purified FXIIa, Boc-QGR-AMC fluorogenic substrate, 2 h | AID 800 | 220,000 compounds, 0.3% hits | inhibition, % at 5 µM; in the data active means inhibition above about 40%;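 further: 0% = enzyme with no compound and 100% = blank without enzyme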
* = called active by the depositor; x = no result given.

SMILES	FXIa inh 1536	KLK5 inh	Thrombin inh	Calpain2 inh	FXIIa inh
Cc1ccc2cc(CN(C(=O)c3cccs3)c3ccccc3)c(=O)[nH]c2c1	25	62*	18	9	74*
COc1ccc(CNc2nc(-c3cccnc3)nn2C(=O)C(C)C)cc1	-2	-15	99*	-34	3
COc1ccc(Cn2c(=O)c3c(nc(NCCO)n3C)n(C)c2=O)cc1	-3	1	-7	18	-4
Cc1nonc1OC(C)CNCCNc1ccc([N+](=O)[O-])cc1 (configuration not stated)	-10	8	2	-14	43*
COc1ccc(S(=O)(=O)CCC(=O)Nc2cc(C)ccc2OC)cc1	1	x	9	-24	17
O=c1c2c(-c3ccccc3)csc2ncn1/N=C/c1ccc(O)c([N+](=O)[O-])c1	7	x	6	56*	14
CCS(=O)(=O)Nc1c(C)n(C)n(-c2ccccc2)c1=O	3	-19	4	7	13
O=C(c1ccccc1)C1CN(c2ccccc2)CC1c1ccc(Cl)cc1 (configuration not stated)	6	62*	14	15	54*
COc1cccc(CN2CCNC(=O)C2CC(=O)N(C)Cc2cnccn2)c1OC (configuration not stated)	0	-5	-8	-5	4
Cc1ccc(-c2csc(NC(=S)NC(=O)c3ccco3)n2)cc1	10	-5	2	57*	18
CC(/C=N/NC(=O)c1cc(C(C)C)[nH]n1)=C\c1ccccc1	4	29	46*	27	-5
c1ccc(-c2nc(NCc3cccnc3)c3ccccc3n2)cc1	1	10	-3	20	16
CC(C)(C)c1ccc(OCc2nnc(SCC(N)=O)n2N)cc1	-3	16	1	-8	9
COc1ccc(C2C(C(C)=O)=C(O)C(=O)N2c2nccs2)cc1OC (configuration not stated)	11	57*	23	20	50*
COC(=O)c1cccc(NC(=O)NC(=O)c2ccc(Cl)cc2)c1	11	70*	12	42	24
CCOc1c(CNCCNC(=O)c2nonc2N)cccc1OC	2	4	1	-11	17
COCCN(C(=O)C1CC1)c1nnc(-c2ccc(C)cc2)s1	34	-4	1	14	64*
Oc1ccc(/C=N/NC(=S)NCc2ccco2)cc1	-5	-33	-2	31	6
O=C1N=C(N2CCN(c3ccccc3)CC2)S/C1=C/c1cccs1	8	2	-6	20	10
CC(C)(C)c1ccc(C(=O)Cn2nc(C(=O)O)c3ccccc3c2=O)cc1	30	44*	29	10	12
O=C1[C@@H]2[C@H](C(=O)N1Cc1ccco1)[C@H]1C=C[C@@H]2C1	-4	-5	-6	-30	5
O=C(OCc1nnc(-c2ccccc2)o1)c1ccc2c(c1)OCO2	8	-11	-1	72*	16
CCOC(=O)C1CSc2[nH]c(=O)sc2C1c1ccccc1 (configuration not stated)	-9	-6	-4	20	-3
Nc1nn(-c2ccccc2Cl)cc1-c1nn[nH]n1	-6	18	-4	1	3
Cc1ccc(-c2nc(NCc3ccco3)c3ccccc3n2)cc1	9	-16	-8	61*	10
